From ChEMBL document CHEMBL2311264, “Synthesis and anticancer activity of heteroaromatic linked 4β-amido podophyllotoxins as apoptotic inducing agents” (Bioorg Med Chem Lett, 2013) come the findings set out here.

pIC50: −log10 of the molar value. Activity calls are given as the source filed them. The calls are words filed in the database; no cut-off is given here.

Test [1] deals with HeLa. The test is described as follows: Cytotoxicity against human HeLa cells […] by MTT assay. It counts as functional, cell-based.
The test system of test [2] is B16. The test is described as follows: Cytotoxicity against mouse B16 cells […] by MTT assay. It is filed as functional, cell-based.
Test [3] deals with A549. Kind of test: Induction of apoptosis in human A549 cells assessed as nuclear fragmentation at 1 uM after 24 hrs by Hoechst staining method. It counts as functional, cell-based. A digest of the protocol: (§1)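 Cells were seeded at 10,000 per coverslip and grown 24 h, then treated 24 h. Vehicle control was 0.001% DMSO; etoposide was the standard. Hoechst at […] with 4% paraformaldehyde was added for 30 min at 37 °C. Random fields were imaged by fluorescence microscopy and apoptotic cells scored manually by cytoplasmic condensation, apoptotic bodies, nuclear fragmentation and relative fluorescence.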

Test [4] deals with A549. Kind of test: Induction of cell cycle arrest in human A549 cells assessed as S phase cells at 3 uM by FACS analysis (reference value: 3.69%). It is filed as functional.
For test [5], the system named is A549. The test is described as follows: Induction of cell cycle arrest in human A549 cells assessed as G1 phase cells at 3 uM by FACS analysis (reference value: 85.33%). It counts as functional.
In test [6] the test system is A549. The test is described as follows: Induction of cell cycle arrest in human A549 cells assessed as G2/M phase cells at 3 uM by FACS analysis (reference value: 9.89%). It is filed as functional.
The test system of test [7] is A549. Kind of test: Induction of apoptosis in human A549 cells assessed as nuclear fragmentation at 3 uM after 24 hrs by Hoechst staining method. It counts as functional, cell-based. A digest of the protocol: as §1
For test [8], the system named is A549. Kind of test: Induction of cell cycle arrest in human A549 cells assessed as sub G1 phase cells at 1 uM by FACS analysis (reference value: 1.08%). It counts as functional.
Test [9] concerns ACHN. Kind of test: Cytotoxicity against human ACHN cells […] by MTT assay. It is filed as functional, cell-based.
Test [10] has as its system A549. The test is described as follows: Induction of cell cycle arrest in human A549 cells assessed as sub G1 phase cells at 3 uM by FACS analysis (reference value: 1.08%). It is filed as functional.
Test [11] concerns A549. Kind of test: Induction of apoptosis in human A549 cells assessed as apoptotic bodies at 1 uM after 24 hrs by Hoechst staining method. It counts as functional, cell-based. A digest of the protocol: as §1
The test system of test [12] is A549. Kind of test: Induction of apoptosis in human A549 cells assessed as DNA fragmentation at 3 uM after 48 hrs by agarose gel electrophoretic analysis. It counts as functional, cell-based. A digest of the protocol:
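Cells were seeded at 1 × 10^6/well and grown 48 h, then treated 48 h. Cells were pelleted and lysed. Lysate was given SDS and RNase-A at 56 °C for 2 h, then proteinase K at 37 °C for 2 h. DNA was precipitated with ammonium acetate and cold ethanol, washed with 80% ethanol and dissolved in TE. Laddering was read on 2% agarose gel in TE; 50 bp marker.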

Test [13] concerns A549. Kind of test: Induction of apoptosis in human A549 cells assessed as increase in fluorescence at 3 uM after 24 hrs by Hoechst staining method relative to control. It counts as functional, cell-based. The gist of the method: as §1
Test [14] relates to A549. The test is described as follows: Induction of apoptosis in human A549 cells assessed as increase in caspase3 activity at 3 uM after 48 hrs relative to control. It counts as functional. The gist of the method: (§2)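 A-549 cells were seeded at 2.5 × 10^6/well and treated 48 h alongside etoposide, then scraped and lysed on ice. Supernatant was mixed with 2X assay buffer and Ac-DEVD-AFC substrate for 1 h. Fluorescence (ex 400, em 505 nm) was read every 5 min, normalized to Bradford protein and expressed as fold over control. Two experiments, each in triplicate.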

In test [15] the test system is A549. Kind of test: Induction of apoptosis in human A549 cells assessed as increase in caspase3 activity at 1 uM after 48 hrs relative to control. It counts as functional. The gist of the method: as §2
The subject of test [16] is A549. The test is described as follows: Induction of apoptosis in human A549 cells assessed as cytoplasmic condensation at 3 uM after 24 hrs by Hoechst staining method. It is filed as functional, cell-based. A digest of the protocol: as §1
Test [17] relates to A549. The test is described as follows: Induction of cell cycle arrest in human A549 cells assessed as G2/M phase cells at 1 uM by FACS analysis (reference value: 9.89%). It is filed as functional.
Test [18] has as its system HT-29. Kind of test: Cytotoxicity against human HT-29 cells after 72 hrs by MTT assay. It is filed as functional, cell-based. To be noted: HT-29, 72 h.
The test system of test [19] is A549. Kind of test: Induction of apoptosis in human A549 cells assessed as apoptotic bodies at 3 uM after 24 hrs by Hoechst staining method. It counts as functional, cell-based. A digest of the protocol: as §1
For test [20], the system named is A549. Kind of test: Induction of cell cycle arrest in human A549 cells assessed as G1 phase cells at 1 uM by FACS analysis (reference value: 85.33%). It is filed as functional.
Test [21] deals with A549. The test is described as follows: Cytotoxicity against human A549 cells […] by MTT assay. It counts as functional, cell-based.
The subject of test [22] is A549. The test is described as follows: Induction of apoptosis in human A549 cells assessed as cytoplasmic condensation at 1 uM after 24 hrs by Hoechst staining method. It is filed as functional, cell-based. A digest of the protocol: as §1
Test [23] concerns A549. Kind of test: Induction of cell cycle arrest in human A549 cells assessed as S phase cells at 1 uM by FACS analysis (reference value: 3.69%). It counts as functional.
In test [24] the test system is A549. The test is described as follows: Induction of apoptosis in human A549 cells assessed as increase in fluorescence at 1 uM after 24 hrs by Hoechst staining method relative to control. It is filed as functional, cell-based. The gist of the method:
as §1

Take `COc1cc([C@@H]2c3cc4c(cc3[C@@H](NC(=O)c3cc(-c5ccc(Cl)c(Cl)c5)[nH]n3)[C@H]3COC(=O)[C@H]23)OCO4)cc(OC)c1OC`: the negative-log IC50 (pIC50) was 5.03 in [1]; 5.02 in test [2]; 4.80 in test [9]; 5.15 in test [18]; 5.68 in [21]. For the same compound, the result in test [3], in test [7], in [11], in [12], in test [13] and in [16] was Active. The result in [19], in test [22] and in test [24] was Active. Moreover, the Activity is listed as 8.96% in test [4]; 27.71% in test [5]; 61.28% in test [6]; 6.77% in test [8]; 2.05% in [10]; 27.68% in [17]. For the same compound, the Activity was 63.35% in test [20] and 2.27% in test [23]. Besides, the “fold change (FC)” value in test [14] is 6; in test [15] it was 4.
Regarding `COc1cc([C@@H]2c3cc4c(cc3[C@@H](O[C@@H]3O[C@@H]5CO[C@@H](C)O[C@H]5[C@H](O)[C@H]3O)[C@H]3COC(=O)[C@H]23)OCO4)cc(OC)c1O` [ETOPOSIDE], the negative-log IC50 (pIC50) is 5.82 in test [1], 5.86 in test [2] and 5.55 in test [21]. Besides, the Activity in test [4] amounted to 2.42%; in test [5], 31.49%; in [6] it was 57.86%; in [8], 1.25%; in test [10] it was 8.3%; in test [17], 32.33%. For the same compound, the Activity worked out at 62.32% in test [20] and 4.1% in test [23]. The result in test [7], in test [12], in test [13], in [16] and in test [19] was Active. For the same compound, the “fold change (FC)” value in [14] came out at 6.
